Assay results reported in ChEMBL document CHEMBL1131241, “Cyclic HIV protease inhibitors: design and synthesis of orally bioavailable, pyrazole P2/P2' cyclic ureas with improved potency” (J Med Chem, 1998).
pKi: −log10 of the molar value.

How the values were obtained:
MT2 [1] = assay: Cytotoxicity was determined by 50% reduction in the number of viable MT2 cells with HIV-1RF; assay type: functional; conditions: Homo sapiens, read-out: TC50 (the source's name)
Method in brief: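 TC50 taken as concentration giving 50% fewer viable cells, with viability read by tetrazolium dye metabolism.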

[2] = Bioavailability as maximal plasma concentration in rats after 10 mg/kg oral dose; assay type: ADME, organism-based; set-up: dose 10 mg/kg, route oral; conditions: rat
MT2 [3] = assay: Concentration which reduced the concentration of HIV viral RNA by 90% from the level measured in an untreated infected culture; assay type: functional; conditions: Homo sapiens
Method in brief: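 MT-2 cells infected with HIV-1 RF. Uninfected cells preincubated 30 min with serial dilutions of compound in culture medium, then virus added; cultured 3 days at 37 °C, 5% CO₂. Lysed cells assayed for HIV RNA by microtiter plate hybridization. IC90 = concentration lowering viral RNA 90% versus untreated infected culture.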

[4] = target: Human immunodeficiency virus type 1 protease (Human immunodeficiency virus 1, UniProt Q72874); assay: Inhibition of HIV protease, measured by assaying the cleavage of a fluorescent peptide substrate using HPLC
[5] = Bioavailability as maximal plasma concentration in dogs after 2.5 mg/kg oral dose; assay type: ADME, organism-based, Canis lupus familiaris; set-up: dose 2.5 mg/kg, route oral; conditions: dog

## O=C1N(Cc2cccc(-c3cn[nH]c3)c2)[C@H](Cc2ccccc2)[C@H](O)[C@@H](O)[C@@H](Cc2ccccc2)N1Cc1cccc(-c2cn[nH]c2)c1
MT2 [1]
  CC50: 1400 nM
[2]
  Cmax: 0.075 µM
MT2 [3]
  IC90: 32 nM
[4]
  pKi: 9.21

## CC/C(=N/O)c1cccc(CN2C(=O)N(Cc3cccc(/C(CC)=N/O)c3)[C@H](Cc3ccccc3)[C@H](O)[C@@H](O)[C@H]2Cc2ccccc2)c1
MT2 [1]
  CC50: 5000 nM
MT2 [3]
  IC90: 7 nM
[4]
  pKi: 10.51

## O=C1N(Cc2cccnc2)[C@H](Cc2ccccc2)[C@H](O)[C@@H](O)[C@@H](Cc2ccccc2)N1Cc1cccc(-c2cc[nH]n2)c1
MT2 [1]
  CC50: 6300 nM
MT2 [3]
  IC90: 94 nM
[4]
  pKi: 9.77

## O=C1N(Cc2cccc(-c3cc[nH]n3)c2)[C@H](Cc2ccccc2)[C@H](O)[C@@H](O)[C@@H](Cc2ccccc2)N1Cc1cccc(-c2cc[nH]n2)c1
MT2 [1]
  CC50: 4200 nM
[2]
  Cmax: 0.068 µM
MT2 [3]
  IC90: 20 nM
[4]
  pKi: 10.57

## CCC/C(=N/O)c1cccc(CN2C(=O)N(Cc3cccc(/C(CCC)=N/O)c3)[C@H](Cc3ccccc3)[C@H](O)[C@@H](O)[C@H]2Cc2ccccc2)c1
MT2 [1]
  CC50: 3700 nM
MT2 [3]
  IC90: 64 nM
[4]
  pKi: 10.51

## O=C1N(Cc2cccc(C(=O)C(F)(F)F)c2)[C@H](Cc2ccccc2)[C@H](O)[C@@H](O)[C@@H](Cc2ccccc2)N1Cc1cccc(C(=O)C(F)(F)F)c1
MT2 [1]
  CC50: 5400 nM
MT2 [3]
  IC90: 33 nM
[4]
  pKi: 10.43

## O=C1N(Cc2cccc(-c3nc[nH]n3)c2)[C@H](Cc2ccccc2)[C@H](O)[C@@H](O)[C@@H](Cc2ccccc2)N1Cc1cccc(-c2nc[nH]n2)c1
MT2 [1]
  CC50: 53000 nM
MT2 [3]
  IC90: 128 nM
[4]
  pKi: 10.28

## O=C(NCCN1CCOCC1)c1cccc(CN2C(=O)N(Cc3cccc(-c4cc[nH]n4)c3)[C@H](Cc3ccccc3)[C@H](O)[C@@H](O)[C@H]2Cc2ccccc2)c1
MT2 [1]
  CC50: 43000 nM
MT2 [3]
  IC90: 128 nM
[4]
  pKi: 10.28

## CC(C)(C)C(=O)c1cccc(CN2C(=O)N(Cc3cccc(C(=O)C(C)(C)C)c3)[C@H](Cc3ccccc3)[C@H](O)[C@@H](O)[C@H]2Cc2ccccc2)c1
[4]
  pKi: 8.44

## O=C1N(Cc2cccc(-c3ncc[nH]3)c2)[C@H](Cc2ccccc2)[C@H](O)[C@@H](O)[C@@H](Cc2ccccc2)N1Cc1cccc(-c2ncc[nH]2)c1
MT2 [1]
  CC50: 78000 nM
MT2 [3]
  IC90: 234 nM
[4]
  pKi: 9.80

## CC(=O)c1cccc(CN2C(=O)N(Cc3cccc(C(C)=O)c3)[C@H](Cc3ccccc3)[C@H](O)[C@@H](O)[C@H]2Cc2ccccc2)c1
MT2 [1]
  CC50: 20000 nM
[2]
  Cmax: 0.5 µM
MT2 [3]
  IC90: 39 nM
[4]
  pKi: 10.22

## CCC(=O)c1cccc(CN2C(=O)N(Cc3cccc(C(=O)CC)c3)[C@H](Cc3ccccc3)[C@H](O)[C@@H](O)[C@H]2Cc2ccccc2)c1
MT2 [1]
  CC50: > 80000 nM
MT2 [3]
  IC90: 142 nM
[4]
  pKi: 9.68

## CCCC(=O)c1cccc(CN2C(=O)N(Cc3cccc(C(=O)CCC)c3)[C@H](Cc3ccccc3)[C@H](O)[C@@H](O)[C@H]2Cc2ccccc2)c1
MT2 [1]
  CC50: > 77000 nM
MT2 [3]
  IC90: 1440 nM
[4]
  pKi: 8.85

## O=C1N[C@H](Cc2ccccc2)[C@H](O)[C@@H](O)[C@@H](Cc2ccccc2)N1Cc1cccc(-c2cc[nH]n2)c1
MT2 [1]
  CC50: 21000 nM
[2]
  Cmax: 0.78 µM
MT2 [3]
  IC90: 67 nM
[4]
  pKi: 9.59

## Nc1cccc(CN2C(=O)N(Cc3cccc(-c4cc[nH]n4)c3)[C@H](Cc3ccccc3)[C@H](O)[C@@H](O)[C@H]2Cc2ccccc2)c1
MT2 [1]
  CC50: 6800 nM
MT2 [3]
  IC90: 27 nM
[4]
  pKi: 10.46
[5]
  Cmax: 0.85 µM

## O=C1N(Cc2cccc(-c3c[nH]cn3)c2)[C@H](Cc2ccccc2)[C@H](O)[C@@H](O)[C@@H](Cc2ccccc2)N1Cc1cccc(-c2c[nH]cn2)c1
MT2 [1]
  CC50: 8800 nM
[2]
  Cmax: < 0.042 µM
MT2 [3]
  IC90: 84 nM
[4]
  pKi: 9.72

## Nc1cccc(CN2C(=O)N(Cc3cccc(N)c3)[C@H](Cc3ccccc3)[C@H](O)[C@@H](O)[C@H]2Cc2ccccc2)c1 [MOZENAVIR]
[2]
  Cmax: 2.25 µM

## O=C1N(Cc2cccc(CO)c2)[C@H](Cc2ccccc2)[C@H](O)[C@@H](O)[C@@H](Cc2ccccc2)N1Cc1cccc(-c2cc[nH]n2)c1
MT2 [1]
  CC50: 20000 nM
[2]
  Cmax: 0.11 µM
MT2 [3]
  IC90: 234 nM
[4]
  pKi: 9.80

## O=C1N(Cc2cccc(-c3nnn[nH]3)c2)[C@H](Cc2ccccc2)[C@H](O)[C@@H](O)[C@@H](Cc2ccccc2)N1Cc1cccc(-c2nnn[nH]2)c1
MT2 [1]
  CC50: 78000 nM
MT2 [3]
  IC90: > 70000 nM
[4]
  pKi: 8.18

## O=C1N(Cc2ccc(O)cc2)[C@H](Cc2ccccc2)[C@H](O)[C@@H](O)[C@@H](Cc2ccccc2)N1Cc1cccc(-c2cc[nH]n2)c1
MT2 [1]
  CC50: 4800 nM
MT2 [3]
  IC90: 30 nM
[4]
  pKi: 10.68

## O=C1N(Cc2cccc(/C(=N/O)C(F)(F)F)c2)[C@H](Cc2ccccc2)[C@H](O)[C@@H](O)[C@@H](Cc2ccccc2)N1Cc1cccc(/C(=N\O)C(F)(F)F)c1
MT2 [1]
  CC50: 14000 nM
MT2 [3]
  IC90: 714 nM
[4]
  pKi: 8.41

## O=Cc1cccc(CN2C(=O)N(Cc3cccc(C=O)c3)[C@H](Cc3ccccc3)[C@H](O)[C@@H](O)[C@H]2Cc2ccccc2)c1
MT2 [1]
  CC50: 19000 nM
[2]
  Cmax: 0.26 µM
MT2 [3]
  IC90: 36 nM
[4]
  pKi: 9.36

## O=C1N(Cc2cccc(-c3c[nH]nn3)c2)[C@H](Cc2ccccc2)[C@H](O)[C@@H](O)[C@@H](Cc2ccccc2)N1Cc1cccc(-c2c[nH]nn2)c1
MT2 [1]
  CC50: 47000 nM
MT2 [3]
  IC90: 94 nM
[4]
  pKi: 9.77

## COC(=O)c1cccc(CN2C(=O)N(Cc3cccc(-c4cc[nH]n4)c3)[C@H](Cc3ccccc3)[C@H](O)[C@@H](O)[C@H]2Cc2ccccc2)c1
MT2 [1]
  CC50: 5700 nM
[2]
  Cmax: 0.32 µM
MT2 [3]
  IC90: 32 nM
[4]
  pKi: 9.85

## C/C(=N/O)c1cccc(CN2C(=O)N(Cc3cccc(/C(C)=N/O)c3)[C@H](Cc3ccccc3)[C@H](O)[C@@H](O)[C@H]2Cc2ccccc2)c1
MT2 [1]
  CC50: 81000 nM
[2]
  Cmax: 0.06 µM
MT2 [3]
  IC90: 2 nM
[4]
  pKi: 10.74

## O=C1N(Cc2cccc(/C=N\O)c2)[C@H](Cc2ccccc2)[C@H](O)[C@@H](O)[C@@H](Cc2ccccc2)N1Cc1cccc(/C=N/O)c1
MT2 [1]
  CC50: 16000 nM
[2]
  Cmax: 0.3 µM
MT2 [3]
  IC90: 5 nM
[4]
  pKi: 11.00
